ChEMBL document CHEMBL5620424, “Design, synthesis and evaluation of novel 2-phenyl-3-(1H-pyrazol-4-yl)pyridine positive allosteric modulators for the M4 mAChR” (Eur J Med Chem, 2023)

Experiments:
[1] = molecular target: T1, Muscarinic acetylcholine receptor M4 (Homo sapiens) (UniProt P08173); assay: […] human M4 mAChR expressed in Flp-In-CHO cells co-expressing CAMYEL biosensor assessed as change in baseline response at 10 uM incubated for 5 mins by BRET assay relative to control; type: cell-based
T1 sequence (whole entry): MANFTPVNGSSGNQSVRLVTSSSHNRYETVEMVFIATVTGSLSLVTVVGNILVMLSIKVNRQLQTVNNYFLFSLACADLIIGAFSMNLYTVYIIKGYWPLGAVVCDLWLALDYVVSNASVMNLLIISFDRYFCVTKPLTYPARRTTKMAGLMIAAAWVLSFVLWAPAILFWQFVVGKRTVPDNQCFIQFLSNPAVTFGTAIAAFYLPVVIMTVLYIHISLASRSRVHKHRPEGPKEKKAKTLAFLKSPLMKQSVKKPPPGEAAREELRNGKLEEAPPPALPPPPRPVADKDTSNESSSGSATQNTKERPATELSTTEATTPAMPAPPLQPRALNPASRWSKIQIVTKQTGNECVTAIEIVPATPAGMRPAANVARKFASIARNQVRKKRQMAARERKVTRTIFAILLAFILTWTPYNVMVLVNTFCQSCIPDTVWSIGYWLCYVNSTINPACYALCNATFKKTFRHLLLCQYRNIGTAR
Procedure, shortened: (§1)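 FlpInCHO cells stably expressing human M4 mAChR, transiently transfected with CAMYEL cAMP BRET biosensor (60 ng/well, PEI), assayed 48 h later in HBSS pH 7.4. Full ACh concentration-response curve alone or with modulator at 1 or 10 μM, co-added with coelenterazine h (5 μM), 5 min, 37 °C. Three-parameter logistic fit; ACh curve values subtracted from ACh+modulator values. Δbaseline and ΔEmax given as % of maximal ACh response without modulator. 4 experiments in duplicate, SEM pooled.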

[2] = molecular target: T1, Muscarinic acetylcholine receptor M4 (Homo sapiens); assay: Positive allosteric modulation at human M4 mAChR expressed in Flp-In-CHO cells co-expressing CAMYEL biosensor assessed as change in maximum ACh-mediated response at 10 uM incubated for 5 mins by BRET assay relative to control; type: cell-based; procedure, shortened: as §1
[3] = molecular target: T1, Muscarinic acetylcholine receptor M4 (Homo sapiens); assay: Positive allosteric modulation at Rluc-tagged human M4 mAChR expressed in Flp-In-CHO cells co-expressing eYFP-tagged beta-arrestin 2 assessed as efficacy of ACh-mediated beta-arrestin 2 recruitment (log tau B) incubated for 5 mins by luminometry; type: cell-based; details: filed as positive allosteric modulator
Procedure, shortened: (§2)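 FlpInCHO cells co-transfected with human M4-Rluc8 (20 ng/well) and β-arrestin-2-eYFP (80 ng/well) using PEI, assayed after 48 h. Coelenterazine h (5 μM) preincubated 5 min, then ACh plus modulator ranges for 5 min at 37 °C; BRET at 475/535 nm. Fit to simplified operational model with slope 1 and KB fixed from binding. 4–5 experiments in duplicate.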

[4] = molecular target: T1, Muscarinic acetylcholine receptor M4 (Homo sapiens); assay: Displacement of 3[H]-NMS from human M4 mAChR expressed in Flp-In-CHO cells assessed as binding co-operativity (log alpha) incubated for 6 hrs in presence of ACh by microbeta2 plate reader assay; type: cell-based; details: filed as positive allosteric modulator
Procedure, shortened: (§3)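 Intact FlpInCHO-hM4 cells, 20,000/well grown overnight, in HBSS pH 7.4 with [3H]-NMS 0.5 nM, ACh (0.01 μM–10 mM) and modulator (0.1–10 μM), shaken 6 h at room temperature. Washed with ice-cold 0.9% NaCl, then scintillation counting. Nonspecific binding defined with 10 μM atropine. pKB and log α(ACh) from global fit to allosteric ternary complex model, with log α′(NMS) fixed at –3 under strong negative cooperativity. 4–5 experiments in duplicate.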

[5] = molecular target: T1, Muscarinic acetylcholine receptor M4 (Homo sapiens); assay: Displacement of 3[H]-NMS from human M4 mAChR expressed in Flp-In-CHO cells assessed as binding constant incubated for 6 hrs by microbeta2 plate reader assay; type: cell-based; details: filed as positive allosteric modulator; procedure, shortened: as §3
[6] = molecular target: T1, Muscarinic acetylcholine receptor M4 (Homo sapiens); assay: Positive allosteric modulation at human M4 mAChR expressed in Flp-In-CHO cells co-expressing CAMYEL biosensor assessed as change in ACh-mediated response incubated for 5 mins by BRET assay; type: cell-based; details: filed as positive allosteric modulator; procedure, shortened: as §1
[7] = molecular target: T1, Muscarinic acetylcholine receptor M4 (Homo sapiens); assay: Positive allosteric modulation at Rluc-tagged human M4 mAChR expressed in Flp-In-CHO cells co-expressing eYFP-tagged beta-arrestin 2 assessed as ACh-mediated beta-arrestin 2 recruitment co-operativity (log alpha beta) incubated for 5 mins by luminometry; type: cell-based; details: filed as positive allosteric modulator; procedure, shortened: as §2
[8] = molecular target: T1, Muscarinic acetylcholine receptor M4 (Homo sapiens); assay: Positive allosteric modulation at human M4 mAChR expressed in Flp-In-CHO cells co-expressing CAMYEL biosensor assessed as ACh-mediated cAMP signalling co-operativity (log alpha beta) incubated for 5 mins by BRET assay; type: functional, cell-based; details: filed as positive allosteric modulator
Procedure, shortened: (§4)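 CAMYEL-transfected FlpInCHO-hM4 cells (48 h post-transfection) given ACh and modulator concentration ranges in full interaction design, 5 min at 37 °C; BRET read with coelenterazine h. Fit to complete operational model of allosterism and agonism with ACh KA and modulator KB fixed from binding assays. Gives log τB and log αβ. 4–5 experiments in duplicate.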

[9] = molecular target: T1, Muscarinic acetylcholine receptor M4 (Homo sapiens); assay: Positive allosteric modulation at human M4 mAChR expressed in Flp-In-CHO cells co-expressing CAMYEL biosensor assessed as efficacy of ACh-mediated cAMP signalling (log tau B) incubated for 5 mins by BRET assay; type: functional, cell-based; details: filed as positive allosteric modulator; procedure, shortened: as §4
[10] = filed as positive allosteric modulator

Row | Structure (SMILES) | Activity [1, 10] [%] | Emax [2, 10] [%] | log(activity) [3] | log(activity) [4] | pKb [5] | deltapEC50 [6] | log(activity) [7] | log(activity) [8] | log(activity) [9] | Activity [1] [%] | Emax [2] [%]
1 | Cc1ccc(-c2cnn(CC3CC3)c2)c(-c2ccc3c(c2)C(=O)N(C)C3)n1 | 102 | 69.6 | 0.64 | 1.95 | 5.84 | 1.64 | 1.29 | 2.22 | -0.54 |  | 
2 | CN1Cc2ccc(-c3ccccc3-c3cnn(CC4CCCC4)c3)cc2C1=O |  |  |  |  |  | 0.63 |  |  |  | 6.49 | 25.6
3 | Cc1ccc(-c2cnn(Cc3ccccc3)c2)c(-c2ccc3c(c2)C(=O)N(C)C3)n1 | 77.1 | 63.8 |  |  |  | 1.87 |  |  |  |  | 
4 | CN1Cc2ccc(-c3ncccc3-c3cnn(CC4CCCC4)c3)cc2C1=O |  | 41.6 | 0.51 | 2.18 | 5.33 | 0.88 | 2.09 | 2.47 | -0.81 | 13 | 
5 | CC(=O)Nc1cccc(-c2nc(C)ccc2-c2cnn(CC3CCCC3)c2)c1 | 52.2 | 57.7 |  |  |  | 1.63 |  |  |  |  | 
6 | Cc1ccc(-c2cnn(CC3CCN(C(=O)OC(C)(C)C)CC3)c2)c(-c2ccc3c(c2)C(=O)N(C)C3)n1 |  | 52.5 |  |  |  | 0.6 |  |  |  | 5.53 | 
7 | Cc1ccc(-c2cnn(CC3CCCC3)c2)c(-c2cccc(C(N)=O)c2)n1 | 77.3 | 65.6 |  |  |  | 1.33 |  |  |  |  | 
8 | Cc1ccc(-c2cnn(C)c2)c(-c2ccc3c(c2)C(=O)N(C)C3)n1 |  |  |  |  |  | 0.57 |  |  |  | 13.7 | 27
9 | Cc1ccc(-c2cnn(CC3CCCC3)c2)c(-c2cccc(C(=O)N(C)C)c2)n1 |  | 97.7 | -0.83 | 1.47 | 4.49 | 0.25 | 1.06 | 2.03 | -0.58 | 33.2 | 
10 | CN1Cc2ccc(-c3ccncc3-c3cnn(CC4CCCC4)c3)cc2C1=O | 90.6 | 66.6 |  |  |  | 1.49 |  |  |  |  | 
11 | Cc1ccc(-c2cnn(CC3CCCC3)c2)c(-c2ccc3c(c2)C(=O)NC3)n1 | 89.7 | 73.3 |  |  |  | 2.57 |  |  |  |  | 
12 | Cc1ccc(-c2cnn(CC(C)C)c2)c(-c2ccc3c(c2)C(=O)N(C)C3)n1 | 108 | 84.8 |  |  |  | 1.36 |  |  |  |  | 
13 | CCCN1Cc2ccc(-c3nc(C)ccc3-c3cnn(CC4CCCC4)c3)cc2C1=O | 83.3 | 50.5 |  |  |  | 2.11 |  |  |  |  | 
14 | Cc1ccc(-c2cn(CC3CCCC3)nn2)c(-c2ccc3c(c2)C(=O)N(C)C3)n1 |  |  |  |  |  | 1.07 |  |  |  | 20 | 11.8
15 | Cc1ccc(-c2cnn(CC3CCOCC3)c2)c(-c2ccc3c(c2)C(=O)N(C)C3)n1 | 86.7 | 47.1 |  |  |  | 1.16 |  |  |  |  | 
16 | Cc1ccc(-c2cnn(CC3CCC3)c2)c(-c2ccc3c(c2)C(=O)N(C)C3)n1 | 124 | 74 |  |  |  | 1.05 |  |  |  |  | 
17 | Cc1ccc(-c2cnn(CC3CCCC3)c2)c(-c2ccc(N)cc2)n1 | 88.1 | 80.6 |  |  |  | 1.31 |  |  |  |  | 
18 | Cc1ccc(-c2cnn(CC3CCCC3)c2)c(-c2ccccc2)n1 |  |  | 0.87 | 1.98 | 4.68 | 1.15 | 1.87 | 2.46 | 0.04 | 32.1 | 21.8
19 | CN1Cc2ccc(-c3cnccc3-c3cnn(CC4CCCC4)c3)cc2C1=O | 47.2 | 56.8 |  |  |  | 0.17 |  |  |  |  | 
20 | Cc1ccc(-c2cnn(CC3CCCCC3)c2)c(-c2ccc3c(c2)C(=O)N(C)C3)n1 | 106 | 63.9 | 0.56 | 1.92 | 6.11 | 0.73 | 1.1 | 2.01 | -0.88 |  | 
21 | CN1Cc2ccc(-c3nccnc3-c3cnn(CC4CCCC4)c3)cc2C1=O | 48.5 |  | 0.07 | 1.41 | 4.55 | -0.34 | 0.94 | 1.81 | -0.74 |  | 35.1
22 | Cc1ccc(-c2ccc3c(c2)C(=O)N(C)C3)c(-c2cnn(CC3CCOCC3)c2)n1 |  |  |  |  |  | 0.58 |  |  |  | 4.76 | 3.58
23 | Cc1ccc(-c2cnn(CC3CCCC3)c2)c(-c2ccc3c(c2)NC(=O)C3)n1 |  |  |  |  |  | 1.24 |  |  |  | 18.6 | 39
24 | CNC(=O)c1cccc(-c2nc(C)ccc2-c2cnn(CC3CCCC3)c2)c1 | 78.2 | 61.3 |  |  |  | 1.99 |  |  |  |  | 
25 | Cc1ccc(-c2cnn(CC3CCCC3)c2)c(-c2cccc(N)c2)n1 | 51.7 | 53.5 |  |  |  | 1.35 |  |  |  |  | 
26 | Cc1ccc(-n2cc(CC3CCCC3)nn2)c(-c2ccc3c(c2)C(=O)N(C)C3)n1 |  |  |  |  |  | 1.06 |  |  |  | 24.5 | 13.9
